Here are results for 2 compounds from ChEMBL document CHEMBL1159121, “Synthesis, in vitro structure-activity relationship, and in vivo studies of 2-arylthiazolidine-4-carboxylic acid amides as anticancer agents” (Bioorg Med Chem, 2010).

Calls of active or inactive are those of the source. The calls are words filed in the database; no cut-off is given here.

The term IC50 denotes the midpoint of a concentration-inhibition curve.

The subject of data set [1] is A-375. Briefly: Inhibition of human A375 cells colony formation at 2 uM after 7 days by colony-formation assay. It counts as functional, cell-based.
A short description of data set [2]: Antiproliferative activity against mouse B16-F1 cells after 48 hrs by SRB assay. In kind it is functional, cell-based. As to conditions: B16-F1, 48 h. An outline of the steps: (§1)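 Melanoma lines and control fibroblasts grown at 37 °C, 5% CO2, then exposed to a wide concentration range for 48 h in round-bottom 96-well plates. Fixed with 10% TCA, stained with SRB, protein read at 560 nm. IC50 (50% growth inhibition versus untreated) obtained by nonlinear regression.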

Data set [3] addresses T1, Lysophosphatidic acid receptor 3 (Homo sapiens) (UniProt Q9UBY5).
T1 sequence (whole entry): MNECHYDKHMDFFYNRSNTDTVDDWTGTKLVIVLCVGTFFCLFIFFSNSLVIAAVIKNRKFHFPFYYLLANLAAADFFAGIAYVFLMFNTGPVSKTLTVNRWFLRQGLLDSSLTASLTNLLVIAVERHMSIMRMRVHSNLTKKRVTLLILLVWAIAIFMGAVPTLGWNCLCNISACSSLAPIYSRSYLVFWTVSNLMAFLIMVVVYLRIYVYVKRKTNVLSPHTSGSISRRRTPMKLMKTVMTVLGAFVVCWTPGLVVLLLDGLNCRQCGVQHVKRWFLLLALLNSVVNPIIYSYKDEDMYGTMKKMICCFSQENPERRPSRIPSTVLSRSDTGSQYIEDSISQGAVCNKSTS
Briefly: Antagonist activity at LPA3 expressed in human chem1 cells assessed as effect on intracellular calcium mobilization by FLIPR assay. In kind it is functional, cell-based. The essentials: (§2)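 LPA1-, LPA3- or LPA5-transfected Chem-1 cells, Fluo-4 NW loaded, preincubated 10 min at 25 °C with compound. Dilution series was eight-point, fourfold, top final concentration 10 μM. […] FLIPR Ca2+ signal read for 180 s, percentage inhibition calculated; 50% inhibition was taken as antagonism.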
(In general: A change in cytosolic calcium serves as a functional read-out for many receptors and channels.)

Data set [4] in a line: Selectivity ratio of IC50 for human fibroblasts to IC50 for human melanoma cells. The note with it: human fibroblasts and human melanoma cells, read-out: Ratio IC50. In kind it is ADME.
The next data set deals with LNCaP. The experiment in a line: Cell cycle arrest in human LNCAP cells by assessed as increase in accumulation at subG1 phase […] by flow cytometry. In kind it is functional, cell-based. For orientation: A flow cytometer gives signals particle by particle.
Data set [5] concerns the target Lysophosphatidic acid receptor 5 (Homo sapiens) (UniProt Q9H1C0). Briefly: Agonist activity at LPA5 expressed in human chem1 cells assessed as intracellular calcium mobilization by FLIPR assay. In kind it is functional, cell-based. The essentials:
(§3)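 Chem-1 cells stably transfected with LPA1, LPA3 or LPA5, kept in DMEM/10% FBS; Fluo-4 NW loaded. Compound added as an eight-point fourfold serial dilution (top 10 μM), then incubated 10 min at 25 °C. Ca2+ flux read for 180 s on FLIPR, expressed as percentage activation.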

Data set [6] deals with T2, Lysophosphatidic acid receptor 1 (Homo sapiens, UniProt Q92633). The experiment in a line: Antagonist activity at LPA1 expressed in human chem1 cells assessed as effect on intracellular calcium mobilization by FLIPR assay. It counts as functional, cell-based. An outline of the steps: as §2
Data set [7] concerns A-375. Briefly: Inhibition of human A375 cells colony formation at 100 uM after 7 days by colony-formation assay. In kind it is functional, cell-based.
For data set [8], the target named is T1, Lysophosphatidic acid receptor 3 (Homo sapiens). Briefly: Agonist activity at LPA3 expressed in human chem1 cells assessed as intracellular calcium mobilization by FLIPR assay. It counts as functional, cell-based. An outline of the steps:
as §3

Data set [9] deals with A-375. Briefly: Antiproliferative activity against human A375 cells after 48 hrs by SRB assay. In kind it is functional, cell-based. As to conditions: A-375, 48 h. The essentials: as §1
On the technique in general: The SRB assay estimates cell density from bound dye.

Data set [10] is described as follows: Antiproliferative activity against human WM164 cells after 48 hrs by SRB assay. As to conditions: WM164, 48 h. It counts as functional, cell-based. The essentials: as §1
Data set [11] is described as follows: Cytotoxicity against human fibroblasts after 48 hrs by SRB assay. In kind it is cell-based. As to conditions: Fibroblast. The essentials: as §1
Data set [12] concerns the target T2, Lysophosphatidic acid receptor 1. The experiment in a line: Agonist activity at LPA1 expressed in human chem1 cells assessed as intracellular calcium mobilization by FLIPR assay. In kind it is functional, cell-based. An outline of the steps:
as §3

Data set [13] has as its system A-375. The experiment in a line: Cell cycle arrest in human A375 cells by assessed as increase in accumulation at subG1 phase […] by flow cytometry. It counts as functional, cell-based.
Data set [14] concerns A-375. Briefly: Inhibition of human A375 cells colony formation at 20 uM after 7 days by colony-formation assay. In kind it is functional.
Data set [15] concerns the target Lysophosphatidic acid receptor 5 (Homo sapiens) (UniProt Q9H1C0). Briefly: Antagonist activity at LPA5 expressed in human chem1 cells assessed as effect on intracellular calcium mobilization by FLIPR assay. It counts as functional, cell-based. The essentials: as §2

T2 sequence (Q92633 whole entry): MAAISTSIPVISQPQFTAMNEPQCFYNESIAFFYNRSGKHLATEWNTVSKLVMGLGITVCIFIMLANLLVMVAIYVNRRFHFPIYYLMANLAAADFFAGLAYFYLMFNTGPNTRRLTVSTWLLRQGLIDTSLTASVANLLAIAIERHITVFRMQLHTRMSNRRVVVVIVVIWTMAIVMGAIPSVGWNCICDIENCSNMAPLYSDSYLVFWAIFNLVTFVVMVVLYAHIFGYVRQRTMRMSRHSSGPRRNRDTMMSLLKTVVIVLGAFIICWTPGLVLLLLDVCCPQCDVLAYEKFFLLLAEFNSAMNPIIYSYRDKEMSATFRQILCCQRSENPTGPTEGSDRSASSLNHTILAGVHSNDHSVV
Chain of Lysophosphatidic acid receptor 5 (Homo sapiens) (Q9H1C0 whole entry): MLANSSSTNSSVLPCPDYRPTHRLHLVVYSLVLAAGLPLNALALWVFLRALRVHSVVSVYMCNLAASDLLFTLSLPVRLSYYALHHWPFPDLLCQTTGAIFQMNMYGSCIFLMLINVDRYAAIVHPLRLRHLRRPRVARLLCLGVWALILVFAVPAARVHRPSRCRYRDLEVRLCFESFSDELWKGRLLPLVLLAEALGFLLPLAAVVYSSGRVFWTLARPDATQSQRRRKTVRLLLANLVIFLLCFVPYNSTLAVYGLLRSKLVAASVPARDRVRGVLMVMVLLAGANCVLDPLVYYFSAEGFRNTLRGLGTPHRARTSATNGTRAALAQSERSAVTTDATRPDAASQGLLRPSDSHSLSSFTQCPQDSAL

Take `CCCCCCCCCCCCCCCCNC(=O)[C@@H]1CSC(c2cc(OC)c(OC)c(OC)c2)N1` (mixture of isomers): the outcome in the data set on A-375 [1], with A-375 [7] and in the data set with A-375 [14] was Active. Besides, the IC50 in [2] is 1600 nM; with A-375 [9], 1400 nM; in data set [10], 700 nM; in data set [11], 2400 nM. For the same compound, the result in data set [3], in [5], in data set [6], in [8], in [12] and in [15] was inactive. Moreover, the selectivity ratio in [4] came to 2. Further, the Activity entry in the data set with LNCaP and in the data set on A-375 [13] was “Dose-dependent effect” throughout.

In the case of `Cc1noc(-c2ccc(CSCCC(=O)O)cc2)c1NC(=O)OC(C)c1ccccc1Cl` (stereo not given), the result in data set [5], in data set [8] and in [12] was inactive. For the same compound, the IC50 in data set [6] came out at 46 nM.
